Laboratory results taken from ChEMBL document CHEMBL4699419, “Antileishmanial assessment of isoxazole derivatives against L. donovani” (RSC Med Chem, 2020).

Columns and labels:
[1] = system: Leishmania amazonensis; assay: Antileishmanial activity against intracellular amastigote stage of Leishmania amazonensis (IFLA/BR/1967/PH8 strain) assessed as reduction in parasite viability incubated for 24 hrs by Neubauer chamber cell counting method; format: functional, organism-based; conditions: IFLA/BR/1967/PH8, 24 h
[2] = system: Leishmania amazonensis; assay: Antileishmanial activity against promastigote form of Leishmania amazonensis (IFLA/BR/1967/PH8 strain) assessed as reduction in parasite viability incubated for 72 hrs by MTT assay; format: functional, organism-based; conditions: IFLA/BR/1967/PH8, 72 h
[3] = system: Leishmania donovani; assay: (§1) Antileishmanial activity against Leishmania donovani amastigotes infected in golden hamster assessed as reduction in parasite burden in spleen at 30 mg/kg, po initiated after 2 days of pre-treatment biopsy administered for 5 days and measured on day 28 by giemsa staining based assay relative to control; format: functional; conditions: 672 h, time 28 day
Outline: (§2)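 Male inbred golden hamsters, 40–45 g, infected with L. donovani. Animals with +1 infection on pre-treatment spleen biopsy (5–15 amastigotes/100 spleen cell nuclei) randomized, five per group. Oral dosing in 5% carboxymethyl cellulose vehicle began 2 days after biopsy and ran 5 consecutive days; vehicle-only infected controls. Giemsa-stained spleen biopsies taken on day 7 or 28 after the last dose; PI = 100 – [ANAT × 100/(INAT × TIUC)].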

[4] = Cytotoxicity against mouse J774A1 cells assessed as reduction in cell viability incubated for 48 hrs by MTT assay; format: cell-based, J774.A1
Outline: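 J774A.1 macrophages, 0.2 × 10^6 per well, incubated overnight at 37 °C in 5% CO2, then exposed to compounds in DMSO for 48 h, with DMSO dilutions as controls. Viability read by MTT formazan at 600 nm. CC50 = 50% viability reduction versus medium-only cells, from probit regression; three independent experiments.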

[5] = system: Leishmania donovani; assay: Antileishmanial activity against late log phase promastigote stage of Leishmania donovani MHOM/IN/80/Dd8 harboring luciferase reporter gene incubated for 72 hrs by Steady-Glo luminescence assay; format: functional, organism-based; conditions: Leishmania donovani, MHOM/IN/80/Dd8, 72 h; read-out: IC50
Outline: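 Luciferase-transfected promastigotes kept at 25 ± 1 °C in medium 199 + 10% heat-inactivated FCS + G418 (20 μg ml–1). Late-log cells (5 × 10^5 per well) grown 72 h with graded compound concentrations from DMSO, DMSO dilution controls. Aliquot mixed 1:1 with Steady-Glo, luminescence (RLU) read; % inhibition vs control. IC50 by Probit regression, three independent experiments.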

[6] = system: Leishmania donovani; assay: Antileishmanial activity against Leishmania donovani MHOM/IN/80/Dd8 promastigotes harboring luciferase reporter gene infected in mouse J774 cells assessed as inhibition of amastigote growth incubated for 72 hrs by Steady-Glo luminescence assay; format: functional, organism-based; conditions: Leishmania donovani, MHOM/IN/80/Dd8, J774, 72 h; read-out: IC50
Outline: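 J774A.1 mouse macrophages (2 × 10^5 per well, RPMI-1640 + 10% FCS, 37 °C CO2) infected after 24 h with stationary-phase luciferase-transgenic promastigotes at 1:10 macrophage:parasite; compounds in complete medium for 72 h at 37 °C. Medium swapped for PBS, Steady-Glo added, luminescence read; % inhibition vs untreated control RLU. IC50 by Probit log dose/response regression, three independent experiments.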

[7] = system: Leishmania donovani; assay: as §1, with “7” for “28”; format: functional; conditions: 168 h, time 7 day; outline: as §2
[8] = Selectivity index, ratio of CC50 for mouse J774.A1 cells to IC50 for amastigote form of Leishmania donovani MHOM/IN/80/Dd8; format: toxicity; conditions: read-out: Ratio CC50/IC50
Outline: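 Macrophages infected at a 1:10 ratio with stationary promastigotes, then treated 72 h at 37 °C; luminescence read with Steady-Glo. IC50 values from probit analysis.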

[9] = system: Leishmania donovani; assay: as §1, with “50” for “30”, “ip” for “po”; format: functional; conditions: 672 h, time 28 day
Outline: (§3)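 Male inbred golden hamsters, 40–45 g, infected with L. donovani. Animals with +1 infection on pre-treatment spleen biopsy randomized, five per group. Intraperitoneal dosing in a vehicle of 10% Tween-80/ethanol (70:30) in ddH2O, 10% final, began 2 days after biopsy and ran 5 consecutive days; vehicle-only controls. Giemsa-stained spleen biopsies taken on day 7 or 28; percentage inhibition computed from initial, treated and untreated-control amastigote counts.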

[10] = system: Leishmania donovani; assay: as §1, with “100” for “30”, “7” for “28”; format: functional; conditions: 168 h, time 7 day; outline: as §2
[11] = system: Leishmania donovani; assay: as §1, with “50” for “30”, “ip” for “po”, “7” for “28”; format: functional; conditions: 168 h, time 7 day; outline: as §3
[12] = system: Leishmania donovani; assay: as §1, with “100” for “30”; format: functional; conditions: 672 h, time 28 day; outline: as §2
[13] = Tmax in golden hamster at 100 mg/kg, po measured upto 24 hrs by LC/MS-MS analysis; format: ADME, organism-based, Mesocricetus auratus; conditions: in vivo
Outline: (§4)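 Male Syrian hamsters, three per group; single oral dose of 100 mg kg–1 as a suspension in 0.5% sodium carboxymethylcellulose. Plasma concentrations followed over 24 h by LC–MS/MS with electrospray ionization. Parameters derived by non-compartmental analysis; mean ± SD of n = 3.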

[14] = AUC (0 to infinity) in golden hamster at 100 mg/kg, po measured upto 24 hrs by LC/MS-MS analysis; format: ADME, organism-based, Mesocricetus auratus; parameters: route oral, dose 100 mg/kg, time <=24; conditions: in vivo; outline: as §4
[15] = Drug metabolism in golden hamster at 100 mg/kg, po measured upto 24 hrs by LC/MS-MS analysis; format: ADME, organism-based, Mesocricetus auratus; conditions: in vivo
[16] = Half life in golden hamster at 100 mg/kg, po measured upto 24 hrs by LC/MS-MS analysis; format: ADME, organism-based, Mesocricetus auratus; conditions: in vivo; outline: as §4
[17] = MRT in golden hamster at 100 mg/kg, po measured upto 24 hrs by LC/MS-MS analysis; format: ADME, organism-based, Mesocricetus auratus; conditions: in vivo; outline: as §4
[18] = Cmax in golden hamster at 100 mg/kg, po measured upto 24 hrs by LC/MS-MS analysis; format: ADME, organism-based, Mesocricetus auratus; parameters: route oral, dose 100 mg/kg, time <=24; conditions: in vivo; outline: as §4

Row | SMILES | IC50 [1] [µM] | IC50 [2] [µM] | inhibition in vivo at 30 mg/kg [3] [%] | CC50 at 48 h [4] [µM] | IC50 [5] [µM] | IC50 [6] [µM] | inhibition in vivo at 30 mg/kg [7] [%] | selectivity ratio [8] | inhibition in vivo at 50 mg/kg [9] [%] | inhibition in vivo at 100 mg/kg [10] [%] | inhibition in vivo at 50 mg/kg [11] [%] | inhibition in vivo at 100 mg/kg [12] [%] | Tmax [13] [h] | AUC(0-inf) [14] [ng·h/mL] | Drug metabolism [15] | half-life [16] [h] | MRT [17] [h] | Cmax [18] [ng/mL]
1 | O=[N+]([O-])c1ccc(-c2cc(-c3ccc(CCl)cc3)on2)o1 | 0.6 | 3.5 | – | – | – | – | – | – | – | – | – | – | – | – | – | – | – | –
2 | CCCCCCCCCCCCCCCCOP(=O)([O-])OCC[N+](C)(C)C [MILTEFOSINE] | – | – | 98.4 | 53.3 | 2.52 | 9.25 | 97.3 | 5.76 | – | – | – | – | – | – | – | – | – | –
3 | COC(=O)c1c([N+](=O)[O-])noc1-c1cc2c(cc1[N+](=O)[O-])OCO2 | – | – | – | 113 | 0.67 | 17.4 | – | 6.51 | 71.2 | 48.4 | 36 | 66 | – | – | – | – | – | –
4 | COC(=O)c1c(NCc2ccc(C(C)(C)C)cc2)noc1-c1cc2c(cc1[N+](=O)[O-])OCO2 | – | – | – | 7.49 | 2.14 | 0.54 | – | 14 | 28.6 | 69.5 | 71.1 | 12.7 | 3 | 149 | Metabolite_Detected | 3.78 | 9.53 | 15.4
